≈ marks a conversion by molar mass, not a printed value. Where a SMILES comes first, the peptide text is derived from it. [ ]: non-standard residue; d: D form. The star is where a group is joined. ξ: configuration not given here. Octanoyl(7-Me) = CC(C)CCCCCC(=O)*; Hexanoyl(4ξ-Me) = CCC(C)CCC(=O)*; dOrn = NCCC[C@@H](N)C(=O)O; Orn = NCCC[C@H](N)C(=O)O; Dap = NC[C@H](N)C(=O)O; Alloc = C=CCOC(=O)*
Legend:
Escherichia coli [1] = assay: Antibacterial activity Escherichia coli ATCC 25922 assessed as inhibition of visible bacterial growth incubated for 18 hrs by microbroth dilution assay; assay type: functional
Outline: (§1)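 CLSI broth microdilution. Strains streaked from glycerol stocks onto blood agar (16 h, 37 °C); single colonies grown in TSB at 37 °C, 220 rpm, to OD600 about 0.5. Diluted in MHB to 2 × 10^5 CFU/mL and mixed 1:1 with compounds serially diluted in MHB from DMSO stocks (colistin from water stocks), polypropylene plates. Sealed, 18 h at 37 °C, 600 rpm. MIC taken as lowest concentration preventing visible growth, three technical replicates.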

Klebsiella pneumoniae = assay: Antibacterial activity Klebsiella pneumoniae ATCC 13883 assessed as inhibition of visible bacterial growth incubated for 18 hrs by microbroth dilution assay; assay type: functional; outline: as §1
Acinetobacter baumannii = assay: Antibacterial activity Acinetobacter baumannii ATCC 17961 assessed as inhibition of visible bacterial growth incubated for 18 hrs by microbroth dilution assay; assay type: functional; outline: as §1
Pseudomonas aeruginosa = assay: Antibacterial activity Pseudomonas aeruginosa PAO1 assessed as inhibition of visible bacterial growth incubated for 18 hrs by microbroth dilution assay; assay type: functional
Outline: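 CLSI broth microdilution. Colonies from blood agar (16 h, 37 °C) grown in TSB at 37 °C, 220 rpm, to OD600 about 0.5, then diluted in MHB to 2 × 10^5 CFU/mL. Added to DMSO-stock compounds serially diluted in MHB in polypropylene plates. Sealed, 18 h at 37 °C, 600 rpm. MIC = lowest concentration with no visible growth; three technical replicates.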

Staphylococcus aureus = assay: Antibacterial activity Staphylococcus aureus USA300 assessed as inhibition of visible bacterial growth incubated for 18 hrs by microbroth dilution assay; assay type: functional; outline: as §1
Escherichia coli [2] = assay: Antibacterial activity Escherichia coli MCR-1 assessed as inhibition of visible bacterial growth incubated for 18 hrs by microbroth dilution assay; assay type: functional
Outline: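 Colistin-resistant E. coli 25922 carrying MCR-1, grown from glycerol stock in kanamycin-supplemented TSB for 16 h at 37 °C, 220 rpm. Diluted 100-fold in kanamycin-supplemented TSB and grown to OD600 about 0.5, then diluted in MHB to 2 × 10^5 CFU/mL. Combined 1:1 with MHB serial dilutions of compounds. Sealed, 18 h at 37 °C, 600 rpm; lowest concentration without visible growth, triplicate technical replicates.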

[3] = Hemolytic activity in sheep red blood cell assessed as hemolysis at 1 to 128 ug/ml incubated for 1 hrs relative to control; assay type: toxicity, cell-based, Ovis aries, Erythrocyte; conditions: sheep red blood cells (erythrocytes), at 1 to 128 µg/mL, dose 1-128 µg/ml, read-out: Activity
Outline: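 Defibrinated sheep erythrocytes washed five times in PBS with 0.002% Tween20 and normalized so the Triton control reads 2.5–3.0 at 415 nm. Mixed 1:1 with compound serial dilutions (128–1 μg/mL) and incubated 1 h at 37 °C, 500 rpm. Supernatant A415 is background-corrected with buffer and expressed as percent of 0.1% Triton X-100 (final). Run in triplicate.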

Structure (SMILES)	MIC (Escherichia coli [1]) [µg/mL]	MIC (Klebsiella pneumoniae) [µg/mL]	MIC (Acinetobacter baumannii) [µg/mL]	MIC (Pseudomonas aeruginosa) [µg/mL]	MIC (Staphylococcus aureus) [µg/mL]	MIC (Escherichia coli [2]) [µg/mL]	hemolysis at 1 h [3] [%]
CCC(C)CCC(=O)N[C@H](CC(N)=O)C(=O)N[C@H](Cc1ccc(O)cc1)C(=O)N[C@H](Cc1c[nH]c2ccccc12)C(=O)N[C@H](CCCN)C(=O)N[C@@H](CCCN)C(=O)NCC(=O)N[C@H](C)C(=O)N[C@@H](Cc1c[nH]c2ccccc12)C(=O)N[C@H](C(=O)N[C@H](C(=O)NCC(=O)N[C@@H](CO)C(N)=O)[C@@H](C)CC)[C@@H](C)O (some centres not stated) ({Hexanoyl(4ξ-Me)}-[dN][dY][dW][dOrn][Orn]G[dA]WTIGS-NH2)	> 32	> 32	16 (≈ 10.7 µM)	32 (≈ 21.4 µM)	> 32	> 32	–
CCC(C)CCC(=O)N[C@H](CC(N)=O)C(=O)N[C@H](Cc1ccc(O)cc1)C(=O)N[C@H](Cc1c[nH]c2ccccc12)C(=O)N[C@H](CCCN)C(=O)N[C@@H](CCCN)C(=O)NCC(=O)N[C@H](CCCN)C(=O)N[C@@H](Cc1c[nH]c2ccccc12)C(=O)N[C@@H](C)C(=O)N[C@H](C(=O)NCC(=O)N[C@@H](CO)C(N)=O)[C@@H](C)CC (some centres not stated) ({Hexanoyl(4ξ-Me)}-[dN][dY][dW][dOrn][Orn]G[dOrn]WAIGS-NH2)	8 (≈ 5.31 µM)	16 (≈ 10.6 µM)	16 (≈ 10.6 µM)	4 (≈ 2.65 µM)	> 32	16 (≈ 10.6 µM)	–
CCC(C)CCC(=O)N[C@H](CC(N)=O)C(=O)N[C@H](Cc1ccc(O)cc1)C(=O)N[C@H](C)C(=O)N[C@H](CCCN)C(=O)N[C@@H](CCCN)C(=O)NCC(=O)N[C@H](CCCN)C(=O)N[C@@H](Cc1c[nH]c2ccccc12)C(=O)N[C@H](C(=O)N[C@H](C(=O)NCC(=O)N[C@@H](CO)C(N)=O)[C@@H](C)CC)[C@@H](C)O (some centres not stated) ({Hexanoyl(4ξ-Me)}-[dN][dY][dA][dOrn][Orn]G[dOrn]WTIGS-NH2)	> 32	> 32	> 32	32 (≈ 22.5 µM)	> 32	> 32	–
CCC(C)CCC(=O)N[C@H](CC(N)=O)C(=O)N[C@H](Cc1ccc(O)cc1)C(=O)N[C@H](Cc1c[nH]c2ccccc12)C(=O)N[C@H](CCCN)C(=O)N[C@@H](CCCN)C(=O)N[C@@H](C)C(=O)N[C@H](CCCN)C(=O)N[C@@H](Cc1c[nH]c2ccccc12)C(=O)N[C@H](C(=O)N[C@H](C(=O)NCC(=O)N[C@@H](CO)C(N)=O)[C@@H](C)CC)[C@@H](C)O (some centres not stated) ({Hexanoyl(4ξ-Me)}-[dN][dY][dW][dOrn][Orn]A[dOrn]WTIGS-NH2)	32 (≈ 20.6 µM)	> 32	32 (≈ 20.6 µM)	32 (≈ 20.6 µM)	> 32	32 (≈ 20.6 µM)	–
CCC(C)CCC(=O)N[C@H](CC(N)=O)C(=O)N[C@H](Cc1ccc(O)cc1)C(=O)N[C@H](Cc1c[nH]c2ccccc12)C(=O)N[C@H](CCCN)C(=O)N[C@@H](C)C(=O)NCC(=O)N[C@H](CCCN)C(=O)N[C@@H](Cc1c[nH]c2ccccc12)C(=O)N[C@H](C(=O)N[C@H](C(=O)NCC(=O)N[C@@H](CO)C(N)=O)[C@@H](C)CC)[C@@H](C)O (some centres not stated) ({Hexanoyl(4ξ-Me)}-[dN][dY][dW][dOrn]AG[dOrn]WTIGS-NH2)	> 32	> 32	> 32	32 (≈ 21.4 µM)	> 32	> 32	–
CCC(C)CCC(=O)N[C@H](CC(N)=O)C(=O)N[C@H](Cc1ccc(O)cc1)C(=O)N[C@H](Cc1c[nH]c2ccccc12)C(=O)N[C@H](CCCN)C(=O)N[C@@H](CCCN)C(=O)NCC(=O)N[C@H](CCCN)C(=O)N[C@@H](Cc1c[nH]c2ccccc12)C(=O)N[C@H](C(=O)N[C@@H](C)C(=O)NCC(=O)N[C@@H](CO)C(N)=O)[C@@H](C)O (some centres not stated) ({Hexanoyl(4ξ-Me)}-[dN][dY][dW][dOrn][Orn]G[dOrn]WTAGS-NH2)	> 32	> 32	> 32	16 (≈ 10.7 µM)	> 32	> 32	–
CCC(C)CCC(=O)N[C@H](CC(N)=O)C(=O)N[C@H](Cc1ccc(O)cc1)C(=O)N[C@H](Cc1c[nH]c2ccccc12)C(=O)N[C@H](CCCN)C(=O)N[C@@H](CCCN)C(=O)NCC(=O)N[C@H](CCCN)C(=O)N[C@@H](C)C(=O)N[C@H](C(=O)N[C@H](C(=O)NCC(=O)N[C@@H](CO)C(N)=O)[C@@H](C)CC)[C@@H](C)O (some centres not stated) ({Hexanoyl(4ξ-Me)}-[dN][dY][dW][dOrn][Orn]G[dOrn]ATIGS-NH2)	> 32	> 32	> 32	32 (≈ 22.5 µM)	> 32	> 32	–
CC[C@H](C)[C@H](NC(=O)[C@@H](NC(=O)[C@H](Cc1c[nH]c2ccccc12)NC(=O)[C@@H](CCCN)NC(=O)CNC(=O)[C@H](C)NC(=O)[C@@H](CCCN)NC(=O)[C@@H](Cc1c[nH]c2ccccc12)NC(=O)[C@@H](Cc1ccc(O)cc1)NC(=O)[C@@H](CO)NC(=O)CCCCCC(C)C)[C@@H](C)O)C(=O)N[C@@H](CC(N)=O)C(=O)NCC(=O)NCC(N)=O ({Octanoyl(7-Me)}-[dS][dY][dW][dOrn]AG[dOrn]WTINGG-NH2)	–	–	–	–	–	> 32	–
CC(C)CCCCCC(=O)N[C@H](CO)C(=O)N[C@H](Cc1ccc(O)cc1)C(=O)N[C@H](Cc1c[nH]c2ccccc12)C(=O)N[C@H](CCCN)C(=O)N[C@@H](CCCN)C(=O)NCC(=O)N[C@H](CCCN)C(=O)N[C@@H](Cc1c[nH]c2ccccc12)C(=O)N[C@H](C(N)=O)[C@@H](C)O ({Octanoyl(7-Me)}-[dS][dY][dW][dOrn][Orn]G[dOrn]WT-NH2)	> 32	–	–	–	–	–	< 0.1
CCC(C)CCC(=O)N[C@H](CC(N)=O)C(=O)N[C@H](Cc1ccc(O)cc1)C(=O)N[C@H](Cc1c[nH]c2ccccc12)C(=O)N[C@H](CCCN)C(=O)N[C@@H](CCCN)C(=O)NCC(=O)N[C@H](CCCN)C(=O)N[C@@H](Cc1c[nH]c2ccccc12)C(=O)N[C@@H](CC(=O)O)C(=O)N[C@H](C(=O)NCC(N)=O)[C@@H](C)CC (some centres not stated) ({Hexanoyl(4ξ-Me)}-[dN][dY][dW][dOrn][Orn]G[dOrn]WDIG-NH2)	> 32	–	–	–	–	> 32	–
CC[C@H](C)[C@H](NC(=O)[C@@H](NC(=O)[C@H](Cc1c[nH]c2ccccc12)NC(=O)[C@@H](CCCN)NC(=O)[C@H](C)NC(=O)[C@H](CCCN)NC(=O)[C@@H](CCCN)NC(=O)[C@@H](Cc1c[nH]c2ccccc12)NC(=O)[C@@H](Cc1ccc(O)cc1)NC(=O)[C@@H](CO)NC(=O)CCCCCC(C)C)[C@@H](C)O)C(=O)N[C@@H](CC(N)=O)C(=O)NCC(=O)NCC(N)=O ({Octanoyl(7-Me)}-[dS][dY][dW][dOrn][Orn]A[dOrn]WTINGG-NH2)	4 (≈ 2.45 µM)	–	–	–	–	–	–
CC[C@H](C)[C@H](NC(=O)[C@H](CN)NC(=O)[C@H](Cc1c[nH]c2ccccc12)NC(=O)[C@@H](CCCN)NC(=O)CNC(=O)[C@H](CCCN)NC(=O)[C@@H](CCCN)NC(=O)[C@@H](Cc1c[nH]c2ccccc12)NC(=O)[C@@H](Cc1ccc(O)cc1)NC(=O)[C@@H](CO)NC(=O)CCCCCC(C)C)C(=O)N[C@@H](CC(N)=O)C(=O)NCC(=O)NCC(N)=O ({Octanoyl(7-Me)}-[dS][dY][dW][dOrn][Orn]G[dOrn]W[Dap]INGG-NH2)	–	–	–	18 (≈ 11.2 µM)	–	–	< 0.1
C=CCOC(=O)NC[C@H](NC(=O)[C@H](Cc1c[nH]c2ccccc12)NC(=O)[C@@H](CCCN)NC(=O)CNC(=O)[C@H](CCCN)NC(=O)[C@@H](CCCN)NC(=O)[C@@H](Cc1c[nH]c2ccccc12)NC(=O)[C@@H](Cc1ccc(O)cc1)NC(=O)[C@@H](CC(N)=O)NC(=O)CCC(C)CC)C(=O)N[C@H](C(=O)NCC(N)=O)[C@@H](C)CC (some centres not stated) ({Hexanoyl(4ξ-Me)}-[dN][dY][dW][dOrn][Orn]G[dOrn]W[Dap](Alloc)IG-NH2)	–	–	–	–	–	–	< 0.1
C=CCOC(=O)NC[C@H](NC(=O)[C@H](Cc1c[nH]c2ccccc12)NC(=O)[C@@H](CCCN)NC(=O)CNC(=O)[C@H](CCCN)NC(=O)[C@@H](CCCN)NC(=O)[C@@H](Cc1c[nH]c2ccccc12)NC(=O)[C@@H](Cc1ccc(O)cc1)NC(=O)[C@@H](CO)NC(=O)CCCCCC(C)C)C(=O)N[C@H](C(=O)N[C@@H](CC(N)=O)C(=O)NCC(=O)NCC(N)=O)[C@@H](C)CC ({Octanoyl(7-Me)}-[dS][dY][dW][dOrn][Orn]G[dOrn]W[Dap](Alloc)INGG-NH2)	–	–	–	–	–	–	< 0.1

Reference: ChEMBL document CHEMBL5380865, “Linearization of the Brevicidine and Laterocidine Lipopeptides Yields Analogues That Retain Full Antibacterial Activity” (J Med Chem, 2023)
